Shown are actives, neighbours in structure and some others; about 2.5% of the full set was active somewhere.
N-glyco inh: increase of ERlucT glycosylation luciferase signal, primary screen, N-linked glycosylation inhibitor project, D54 ERlucT cells, luminescence, set 2 | hit rate 0.23% among 360,000 | D54 ERlucT glycosylation luciferase reporter, 24 h; percent of 100 nM tunicamycin response | reporter increase, % at 12.5 µM;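 active = mean luciferase reporter signal, scaled so untreated is 0 and the glycosylation-blocking control 100, at or above a set limit in every replicate; inconclusive = mean reaches the limit but not every replicate does; inactive = mean below the limit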;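 also: luciferase carries N-glycosylation sites so blocking glycosylation raises the light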
PAX8 inh HTS: inhibitors of PAX8-driven TPO luciferase reporter, primary screen, RMG-I cells, single concentration; AID 652154, 2013; SteadyGlo, 24 h; hit rate 1.2% among 360,000; inhibition, % at 12.6 µM;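 active = mean replicate inhibition at least 60% with every replicate also reaching 60%; inconclusive = only one of the two criteria is met; inactive = mean below 60% and not all replicates reaching 60%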;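 also: luciferase light reporting Pax8 driven TPO promoter activity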
Env fusion inh: inhibitors of HIV-1 Env-driven cell-cell fusion, primary screen, HeLa-JRFL effector, CEM21 target cells, luciferase; inhibition, % at 12.3 µM; hit rate 1.1% among 360,000; AID 651610, 2012;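 active = mean replicate inhibition score of at least 50 and every replicate individually at or above 50; inconclusive = only one of the two criteria met; inactive = mean below 50 and not all replicates reaching 50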
AF4-AF9 inh: inhibitors of AF4 peptide binding to AF9, primary screen, biochemical, AlphaScreen, biotin-AF4 peptide, FLAG-AF9, single point. hit rate 0.47% among 350,000. AID 651704, 2012. Protein AF-9 (Homo sapiens), P42568. inhibition, % at 10 µM;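 active = every replicate reaching a set inhibition limit, whatever the replicate mean, cut at about 25% in these data; inconclusive = mean inhibition reaches that limit but some replicates miss it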
Target sequence (P42568 whole entry, looked up): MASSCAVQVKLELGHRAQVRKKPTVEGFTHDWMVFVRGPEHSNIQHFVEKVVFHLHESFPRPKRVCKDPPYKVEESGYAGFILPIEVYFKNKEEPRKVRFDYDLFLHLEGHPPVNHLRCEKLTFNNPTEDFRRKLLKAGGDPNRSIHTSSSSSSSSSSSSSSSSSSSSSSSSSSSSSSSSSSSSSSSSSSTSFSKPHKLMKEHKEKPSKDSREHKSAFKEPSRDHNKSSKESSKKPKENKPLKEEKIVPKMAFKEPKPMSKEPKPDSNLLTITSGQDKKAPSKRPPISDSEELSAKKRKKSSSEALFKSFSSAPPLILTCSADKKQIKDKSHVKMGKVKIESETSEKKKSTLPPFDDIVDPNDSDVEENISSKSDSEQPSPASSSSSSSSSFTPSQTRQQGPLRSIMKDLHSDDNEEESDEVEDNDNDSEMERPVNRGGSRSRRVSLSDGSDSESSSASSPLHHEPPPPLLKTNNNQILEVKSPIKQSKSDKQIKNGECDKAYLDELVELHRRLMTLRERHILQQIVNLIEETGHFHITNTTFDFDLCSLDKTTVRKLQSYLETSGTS
EWS-Fli inh: EWS/Fli-driven NR0B1 reporter inhibitors, primary screen, A673 cells, NR0B1 luciferase, luminescence, MLPCN library; viability-normalised; inhibition, % at 12.6 µM; hit rate 0.67% among 350,000;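 active = mean inhibition of at least 50% after viability correction, with every replicate also passing that limit; inconclusive = mean reaches 50% but only one of two replicates passes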;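 also: firefly luciferase signal divided by Alamar Blue viability fluorescence both relative to DMSO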
FN deposit inh: inhibitors of fibronectin matrix deposition, primary screen, AH1F cells, Alexa488-fibronectin fluorescence, plate reader | AH1F fibroblasts, overnight | inhibition, % at 12.6 µM | hit rate 0.086% among 350,000;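 active = mean inhibition across replicates of 30% or more, regardless of how many single replicates reach that level; inconclusive = mean under 30% yet at least half of replicates reach 30%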
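Material: AH1F fibroblast monolayer depositing Alexa488-labelled fibronectin into matrix | Input: 10000 AH1F cells/well | Medium: DMEM plus 2% serum, read in PBS | Reagent: Alexa488-fibronectin, 24 nM final in well | Compound dosing: One dose per compound, pinned | Schedule: 1 h adhesion, overnight exposure | Measured by: Fluorescence at 485 nm excitation, 525 nm emission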
Large screens that a line does not name were inactive; [ ] = remark or other dose.

Cc1[nH]n(-c2ccccc2)c(=O)c1N=Nc1cccc(C(=O)O)c1	PAX8 inh HTS 65, Env fusion inh 58, EWS-Fli inh 62
C[C@@H]1CN([C@@H](C)CO)C(=O)Cc2cc(NC(=O)Nc3ccc(C(F)(F)F)cc3)ccc2O[C@H]1CN(C)Cc1ccccc1	PAX8 inh HTS 68 (no result: N-glyco inh)
CN(C)CCNC(=O)c1cc2c(s1)-c1ccc(Cl)cc1SC2	PAX8 inh HTS 93, AF4-AF9 inh inconclusive
O=C(C(Br)=Cc1ccccc1)c1ccccc1	PAX8 inh HTS 86, EWS-Fli inh 58
O=C(Nc1ncc([N+](=O)[O-])s1)c1ccc2c(c1)OCO2	PAX8 inh HTS 75
COc1ccc2c3c(n(C)c2c1)[C@H](CO)NCC31CN(Cc2cc(-c3ccccc3)on2)C1	AF4-AF9 inh 40 (no result: N-glyco inh, PAX8 inh HTS, Env fusion inh)
CCCNC(=O)N(C)C[C@H]1Oc2ncc(C3=CCCCC3)cc2C(=O)N([C@@H](C)CO)C[C@H]1C	none (no result: N-glyco inh, PAX8 inh HTS, FN deposit inh)
Cn1c(=O)oc2cc(S(=O)(=O)N3CCCCC3)ccc21	none
COc1cccc(N(C(=O)Cc2cccs2)C(C(=O)NC2CCCC2)c2ccncc2)c1 (stereo not drawn)	none
O=C(OCCN1CCOCC1)C(c1ccccc1)c1ccccc1	none (no result: PAX8 inh HTS, Env fusion inh, AF4-AF9 inh, EWS-Fli inh, FN deposit inh)
CCN(CC)S(=O)(=O)c1ccc(N/N=C/c2ccc(O)cc2O)nc1	PAX8 inh HTS 72 (no result: AF4-AF9 inh, EWS-Fli inh)
C[C@@H]1CCCCO[C@H](CN(C)Cc2ccc(C(F)(F)F)cc2)[C@@H](C)CN([C@@H](C)CO)C(=O)c2cc(NC(=O)Nc3ccc4c(c3)OCO4)ccc2O1	PAX8 inh HTS 65 (no result: N-glyco inh, FN deposit inh)
C[C@@H](O)C#Cc1cnc2c(c1)C(=O)N([C@@H](C)CO)C[C@H](C)[C@@H](CN(C)C(=O)Nc1ccc(C(F)(F)F)cc1)O2	none (no result: N-glyco inh)
O=C(C[C@@H]1CC[C@H](NS(=O)(=O)c2ccc(F)cc2)[C@H](CO)O1)NCc1ccncn1	none (no result: N-glyco inh, FN deposit inh)
Cc1ccc(S(=O)(=O)Nc2ccc3c(c2)CC(=O)N([C@@H](C)CO)C[C@H](C)[C@H](CN(C)C(=O)Nc2ccc(C(F)(F)F)cc2)O3)cc1	none (no result: N-glyco inh, FN deposit inh)
N/C(=N\OC(=O)c1ccccc1)c1ccccn1	none
COc1ccc(S(=O)(=O)Nc2ccc3c(c2)C(=O)N([C@H](C)CO)C[C@@H](C)[C@@H](CN(C)Cc2ccc(C(F)(F)F)cc2)OCCCC[C@@H](C)O3)cc1	PAX8 inh HTS 110, Env fusion inh 55[16.7 µM] (no result: N-glyco inh)
Cc1sc(NC(=O)c2ccco2)c(CN2CCN(c3ccccc3)CC2)c1C	Env fusion inh 63 (no result: AF4-AF9 inh, EWS-Fli inh, FN deposit inh)
C[C@H]1CN([C@@H](C)CO)C(=O)Cc2cc(NC(=O)CCC(F)(F)F)ccc2O[C@H]1CN(C)Cc1ccc(-c2ccccc2)cc1	none
CCCCC(=O)NC(c1ccc(N(CC)CC)cc1)c1ccc2cccnc2c1O (stereo not drawn)	PAX8 inh HTS 93
FC(F)(F)c1nc2ccccc2c2nc3ccccc3n12	none
Cn1c(Cc2cccc3ccccc23)nnc1SCC(=O)N1CCN(c2ccccc2)CC1	Env fusion inh 63 (no result: PAX8 inh HTS, AF4-AF9 inh, EWS-Fli inh, FN deposit inh)
C[C@@H]1CN([C@H](C)CO)C(=O)c2c(c3ccccc3n2C)-c2ccccc2CO[C@H]1CN(C)S(=O)(=O)c1cccc(F)c1	PAX8 inh HTS 93 (no result: N-glyco inh)
COc1ccc(S(=O)(=O)Nc2ccc3c(c2)C(=O)N([C@H](C)CO)C[C@H](C)[C@H](CN(C)S(C)(=O)=O)O3)cc1	none (no result: N-glyco inh, PAX8 inh HTS, FN deposit inh)
COc1ccc(-c2csc3ncnc(N4CCN(S(=O)(=O)c5ccc(C)cc5)CC4)c23)cc1	Env fusion inh 63
O=C(C[C@@H]1CC[C@H]2[C@@H](COC[C@H](O)CN2S(=O)(=O)c2cccc(Cl)c2)O1)Nc1ccc(-c2ccccc2)cc1	PAX8 inh HTS 67 (no result: N-glyco inh, Env fusion inh)
COc1ccc(N2CCC(CNC(=S)Nc3c(C)cc(C)cc3C)C2)cc1 (stereo not drawn)	none
Cn1c(SCC(=O)N2CCN(c3cccc(Cl)c3)CC2)nnc1-c1ccncc1	Env fusion inh 98 (no result: AF4-AF9 inh, EWS-Fli inh)
COc1ccc2c3c([nH]c2c1)[C@@H](CO)N(C)CC31CCN(C(=O)C2CC2)CC1	none (no result: N-glyco inh, PAX8 inh HTS, Env fusion inh, FN deposit inh)
O=C(CNC(=O)N1CC(=O)Nc2ccccc21)NCCCc1ccccc1	N-glyco inh 27
COc1ccc(-c2cc(C(F)F)n3ncc(C(=O)N4CCc5ccccc54)c3n2)cc1	EWS-Fli inh 57
COc1ccc2c3c(n(C)c2c1)[C@H](CO)N(Cc1ccccc1F)CC31CN(C(=O)C2CCOCC2)C1	none (no result: N-glyco inh, PAX8 inh HTS, Env fusion inh, FN deposit inh)
Cc1ccc(C(=O)Nc2ncc([N+](=O)[O-])s2)cc1	PAX8 inh HTS 87, EWS-Fli inh 76
O=C(N/N=C/c1ccccc1Cl)c1ccncc1	none
COc1ccc(CC(=O)N/N=C(\C)c2cccnc2)cc1	none (no result: Env fusion inh)
CCCC#Cc1ccc2c(c1)O[C@@H](CN(C)S(=O)(=O)c1cccc(OC)c1)[C@@H](C)CN([C@@H](C)CO)S2(=O)=O	PAX8 inh HTS 66 (no result: N-glyco inh)
COc1cccc(CN2CC3(CN(C(=O)Nc4c(C)noc4C)C3)c3c([nH]c4cc(OC)ccc34)[C@@H]2CO)c1	none (no result: N-glyco inh, PAX8 inh HTS, FN deposit inh)
C[C@@H]1CN([C@@H](C)CO)C(=O)c2cc(NC(=O)c3ccncc3)ccc2O[C@H]1CN(C)C	none (no result: N-glyco inh, Env fusion inh, FN deposit inh)
O=C(Nc1ccc(Oc2c(F)c(F)c(F)c(F)c2F)cc1)OC1CCN2Cc3ccccc3N=C12 (stereo not drawn)	N-glyco inh 29.4 (no result: PAX8 inh HTS, Env fusion inh, EWS-Fli inh)
CO[C@@H]1CN(C)C(=O)c2ccc(NC(=O)Nc3ccccc3F)cc2OC[C@@H](C)N(C(=O)c2cnccn2)C[C@H]1C	none (no result: N-glyco inh, Env fusion inh)
CCCCN(C)CCCNC(=O)c1cc(=O)[nH]c2ccc(S(=O)(=O)N3CCCCC3C)cc12 (stereo not drawn)	Env fusion inh 59.7
COc1ccc2c3c([nH]c2c1)[C@H](CO)N(S(C)(=O)=O)CC31CN(CC2CC2)C1	none (no result: N-glyco inh, PAX8 inh HTS, FN deposit inh)
CO[C@H]1CN(C)C(=O)c2ccc(NC(C)=O)cc2OC[C@@H](C)N(CCC(F)(F)F)C[C@@H]1C	none (no result: N-glyco inh, PAX8 inh HTS, Env fusion inh)
COc1ccc2c3c(n(C)c2c1)[C@@H](CO)NCC31CN(Cc2cc(-c3ccccc3)on2)C1	none (no result: N-glyco inh, PAX8 inh HTS, Env fusion inh, FN deposit inh)
NC(=O)CC(NC(=O)c1ccc(Br)cc1)c1ccc(N2CCCCCC2)c([N+](=O)[O-])c1 (stereo not drawn)	N-glyco inh 33
CC(C)Oc1ccc(F)cc1-c1cc(C(=O)Nc2ccc(C(C)(C)C)cc2)[nH]n1	N-glyco inh 42.1
O=c1c(O)cccc2cc(O)c(O)c(O)c12	Env fusion inh 56
COc1ccc(S(=O)(=O)Nc2ccc3c(c2)CC(=O)N([C@H](C)CO)C[C@@H](C)[C@H](CN(C)Cc2ccc(Oc4ccccc4)cc2)O3)cc1	none (no result: N-glyco inh, FN deposit inh)
FC(F)(F)c1nnc2c(Sc3ccccc3)nc3ccccc3n12	none (no result: AF4-AF9 inh, EWS-Fli inh)
CCOc1ccc(CCN2C(=S)N([C@@H](Cc3ccccc3)CN3CCC[C@@H]3CN3C(=S)NC[C@@H]3Cc3ccc(O)cc3)C[C@@H]2CC(C)C)cc1	Env fusion inh 64

Screens: PubChem BioAssay, Broad Institute
